CSC inhib: cancer stem cell viability inhibitors, primary screen, luminescence | cancer stem cell-like cells viability | 1.1% of 300,000 active | AID 2717, 2010 | inhibition, % at 7.5 µM; in the data active means inhibition above about 75%; tested in HMLE shEcad cells
T cruzi repl: inhibitors of intracellular T. cruzi growth, primary screen, luminescence, NIH3T3 host cells | 1.4% of 300,000 active | inhibition, % (no concentration beside the values) | T. cruzi beta-gal in NIH3T3, 90 h;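 active means mean inhibition across valid replicates above about 55%, limit read from the data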;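 further: signal also drops with host cell toxicity which is not excluded here; higher percent means less beta-gal luminescence so fewer parasites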
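System: mouse NIH/3T3 fibroblasts infected with β-gal-expressing T. cruzi Tulahuen C4 / Input: NIH/3T3 cells, 5,000 per well / Buffer or medium: Low-serum DMEM with 2% FBS / Probe or stimulus: 5000 reporter trypomastigotes per well / Schedule: ≥90 h infection period, 3 h prior cell attachment / Measured by: GalScreen luminescence, 60 min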
Beta apoptosis: inhibitors of cytokine-induced beta cell apoptosis, primary screen, luminescence; INS-1E cytokine-induced death, ATP luminescence, 48 h; percent of positive-control rescue, neutral wells zero; protection from apoptosis, % (test concentration not listed); 0.8% of 300,000 active;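 active means Every replicate reaches about 75%, or at least half do and their mean reaches it too, limit read from the data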;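 further: higher means more ATP so stronger rescue from cytokine killing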
UPR XBP1 act: activators of adaptive XBP1 UPR arm, primary screen, cell-based, CHO-XBP1 luciferase reporter, luminescence, uHTS; IRE1-XBP1 UPR activation; percent of tunicamycin response, DMSO as zero; activation, % at 20 µM; 0.33% of 330,000 active; AID 463104, 2010;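 active means versus positive control, 20 µM dose yields 30% or more activation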
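incubation = overnight seeding at 37 °C, 6 h compound treatment at 37 °C | assay system = CHO-XBP1 cells stably carrying IRE1-XBP1-driven luciferase reporter | input = 1000 cells per well | detection = luciferase luminescence | dosing = single point, 20 µM final compound, 1% DMSO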
CHOP UPR activ: activators of apoptotic CHOP UPR arm, primary screen, cell-based, CHO-CHOP luciferase reporter, luminescence, uHTS | activation, % at 10 µM | 0.34% of 330,000 active | AID 449763, 2010 | UPR activation; percent of tunicamycin response over DMSO baseline;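 active means at 10 µM dose, activation of 40% or more, normalized to positive control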
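System: CHO-CHOP luciferase reporter cell line | Buffer or medium: F12 medium containing 10% fetal bovine serum | Doses: One dose, 10 µM in 0.5% DMSO | Times: 6 h compound exposure at 37 °C after overnight seeding | Signal: Luciferase luminescence | Read-out: % activation vs tunicamycin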
Mdm2-MdmX inh: inhibitors of human Mdm2-MdmX association, primary screen, cell-based, luminescence, split luciferase, SaOS-2, uHTS | SaOS-2 split-luciferase Mdm2/MdmX complementation | 3% of 330,000 active | Protein Mdm4 (Homo sapiens) + E3 ubiquitin-protein ligase Mdm2 (Homo sapiens), … | inhibition, % at 8 µM;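 active means inhibition of at least 50% at 8 µM in the primary screen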
Target sequence (O15151 whole entry, looked up): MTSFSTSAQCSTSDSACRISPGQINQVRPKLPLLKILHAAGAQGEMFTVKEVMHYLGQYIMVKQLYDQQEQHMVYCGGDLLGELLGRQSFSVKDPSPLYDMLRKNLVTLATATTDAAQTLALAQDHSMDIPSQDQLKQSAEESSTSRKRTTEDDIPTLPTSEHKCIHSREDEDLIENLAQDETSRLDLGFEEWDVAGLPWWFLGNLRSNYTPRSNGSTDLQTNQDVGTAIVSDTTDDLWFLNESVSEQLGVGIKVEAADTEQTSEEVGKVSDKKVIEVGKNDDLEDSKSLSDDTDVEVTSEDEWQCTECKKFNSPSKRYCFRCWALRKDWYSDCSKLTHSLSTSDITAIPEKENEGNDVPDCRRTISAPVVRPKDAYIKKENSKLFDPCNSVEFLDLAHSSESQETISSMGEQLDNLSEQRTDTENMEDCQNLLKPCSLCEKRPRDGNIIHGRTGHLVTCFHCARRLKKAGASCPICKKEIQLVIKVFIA
Target sequence (Q00987 whole entry, looked up): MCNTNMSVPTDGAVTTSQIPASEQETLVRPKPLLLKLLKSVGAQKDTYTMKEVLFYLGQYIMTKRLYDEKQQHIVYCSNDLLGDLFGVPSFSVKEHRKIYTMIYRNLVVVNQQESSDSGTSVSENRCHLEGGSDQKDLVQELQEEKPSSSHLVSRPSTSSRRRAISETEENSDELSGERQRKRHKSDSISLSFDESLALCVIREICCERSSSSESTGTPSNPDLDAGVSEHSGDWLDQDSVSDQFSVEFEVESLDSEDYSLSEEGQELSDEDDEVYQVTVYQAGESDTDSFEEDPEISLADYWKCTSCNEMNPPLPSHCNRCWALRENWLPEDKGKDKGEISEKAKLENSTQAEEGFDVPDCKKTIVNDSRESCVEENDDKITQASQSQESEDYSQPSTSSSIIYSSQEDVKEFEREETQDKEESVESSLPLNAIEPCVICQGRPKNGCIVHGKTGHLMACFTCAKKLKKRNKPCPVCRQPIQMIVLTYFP
A number is an active result; i = inactive; nt = no result shown. Only some compounds are listed: those with a hit (about 5% of all), similar ones and a draw of the others.

SMILES	CSC inhib	T cruzi repl	Beta apoptosis	UPR XBP1 act	CHOP UPR activ	Mdm2-MdmX inh
CCOc1ccc(NC(=O)CCn2ccnc2)cc1	nt	i	nt	i	i	i
CCCN1CCN(C(=O)Cn2ncc3c([nH]c4ccc(C)cc43)c2=O)CC1	i	i	i	i	i	i
S=C(Nc1ccc(Cl)cc1)Nc1cccc2cnccc12	i	i	91	i	i	i
O=C(CN1CCCc2ccccc21)N/N=C/c1ccc(F)cc1F	i	i	i	i	i	i
C/C(=N/NC(=S)Nc1cccc(C)c1)c1cccc([N+](=O)[O-])c1	i	56	i	i	i	i
Cc1cc(N/N=C/c2ccc(N(C)C)cc2)c2ccccc2n1	i	i	i	i	i	i
c1ccc(NNC2=NCCCCC2)cc1	84.0	i	i	i	i	i
c1ccc(-c2nc(NCC3CCCO3)c3ccccc3n2)nc1 (centres undefined)	i	i	115	i	i	i
COc1ccc(-c2sc3ccc(N4CCOCC4)cc3c2C#CCCO)cc1	123	nt	i	i	i	i
COc1cc(CNc2ccc(N3CCCC3)cc2)cc(Cl)c1OC	i	73.2	i	i	i	i
O=[N+]([O-])c1ccccc1/C=N/N1CCN(c2ccncc2S(=O)(=O)N2CCCCC2)CC1	i	76	i	i	i	i
O=C(OCC(=O)N1N=C(c2ccc(Cl)cc2)CC1c1ccco1)c1ccccc1O (centres undefined)	i	i	i	i	i	i
Cc1cc(C)cc(Oc2ncnc3c2ncn3Cc2c(Cl)cccc2Cl)c1	nt	60	nt	i	i	i
COC(=O)C(Cc1cnc(Cl)s1)(C(=O)OC)c1ccc([N+](=O)[O-])cc1[N+](=O)[O-]	i	57	i	i	i	i
CC(=O)c1c(C)[nH]c(C(=O)COc2cc(C)ccc2C(C)C)c1C	i	i	103	i	i	i
O=C(Nc1cc(Sc2ccccn2)cc([N+](=O)[O-])c1)c1cccc(F)c1	i	i	84	i	i	i
CC1=C(C(=O)OC2CCCCC2)C(c2cccnc2)n2nnnc2N1 (centres undefined)	i	59.2	i	i	i	i
Cc1ccc(-c2c[n+]3c(n2-c2ccccc2)SCC3)cc1	i	66	106	i	i	i
COc1ccc(-c2cccc([C@H]3[C@@H]4C=CCC[C@@]4(C)C(=O)N3Cc3ccccc3)c2)cc1	82.0	i	i	i	i	i
COc1ccc(-c2cc(C(=O)N3CC4(C)CC3CC(C)(C)C4)no2)cc1OC (centres undefined)	83	i	i	i	i	i
CC(CNC(=O)c1ccc(OC2CCN(Cc3ccccn3)CC2)cc1)Oc1cccnc1 (centres undefined)	i	i	100	i	i	i
CCOc1ccc(NC(=O)Nc2cc(C)ccc2F)cc1	i	i	i	i	i	i
CCC1(C)Cc2c(sc(NC(=S)NC(=O)c3ccccc3)c2C#N)CO1 (centres undefined)	i	i	i	i	i	i
N#Cc1c(NC(=O)Cn2c(=O)oc3ccccc32)oc(-c2ccccc2)c1-c1ccccc1	86	i	i	i	i	i
CN(C)CCCNc1nc(-c2ccccc2)nc2ccccc12	i	i	i	i	i	i
SMILES	CSC inhib	T cruzi repl	Beta apoptosis	UPR XBP1 act	CHOP UPR activ	Mdm2-MdmX inh
O=C(c1c[nH]c2ccccc12)N1CCN(Cc2ccccc2)CC1	i	i	i	i	i	i
CC(=O)c1cccc(Nc2cc(C)nc3ccc(C)cc23)c1	i	i	i	i	i	i
CCN(CC)C(=O)CSc1nnc2nnc3cc(Cl)ccc3n12	i	58.9	i	i	i	i
COc1ccc(/C(N)=N/OC(=O)c2cccc([N+](=O)[O-])c2C)cc1	i	i	i	i	i	i
C=C(C)C(=O)N1CC2(CC(c3cccc(NC(=O)COc4ccc(Cl)cc4)c3)=NO2)C[C@@H]1C(N)=O (some centres undefined)	i	i	103.7	i	i	i
CC1CCCCN1c1cc(C#N)c(C#N)cc1[N+](=O)[O-] (centres undefined)	81	i	i	i	i	i
CN(C)c1ccc(/C=C/C(O)=C2/C(=O)N(C)C3(C)CC2c2ccccc2O3)cc1 (centres undefined)	i	i	i	nt	nt	nt
Cc1cc(C)c(C(=O)Cn2cnc3cc([N+](=O)[O-])ccc3c2=O)cc1C	i	67.8	i	i	i	i
O=C(Nc1nc2ccccc2s1)c1ccccc1[N+](=O)[O-]	i	i	i	i	i	i
CCn1ccc(C(=O)NC2=C(C#N)CCC2)n1	i	i	nt	i	i	i
CN(C)c1nc(NCc2ccccc2)nc(SCC(=O)Nc2ccc(Cl)c(Cl)c2)n1	i	55	i	i	i	i
Cc1ccc(S(=O)(=O)Nc2ccccc2N(C)S(=O)(=O)c2ccc(C)cc2)cc1	i	i	110	i	i	i
Oc1c(Cl)cc(Cl)cc1C1Nc2ccccc2-n2cccc21 (centres undefined)	i	i	i	i	i	i
Cc1ccc2[nH]c3c(c2c1)CCCC3NCCO (centres undefined)	i	i	i	i	i	i
CC(C)CN1C(=O)C(=O)N(CC(=O)N(C)CC(=O)Nc2ccc(F)cc2)C1=O	i	nt	i	i	i	i
O=C(NCc1ccco1)c1cc2n(n1)C(C(F)(F)F)CC(c1ccc(Cl)c(Cl)c1)N2 (centres undefined)	i	55	i	i	i	i
COc1ccc(C2=C(C=Nc3c(C)n(C)n(-c4ccccc4)c3=O)C(c3ccccc3C)c3ccccc3O2)cc1OC (centres undefined)	i	i	i	i	i	i
COC(=O)[C@]1(C)N[C@H](CN(C)S(=O)(=O)c2ccc(OC(F)(F)F)cc2)[C@@H]2C(=O)N(Cc3ccccc3)C(=O)[C@@H]21	nt	nt	nt	i	i	i
COc1cccc(CN2CCNC(=O)C2CC(=O)N(Cc2cnn(C)c2)C(C)C)c1 (centres undefined)	i	i	i	i	i	i
N#Cc1c(N2CCCC2)nc(N)c2c(N)nc(N3CCCC3)cc12	nt	i	80	i	i	i
CC1c2cc3c(cc2CCN1CC(=O)Nc1ccccc1)OCCCO3 (centres undefined)	i	i	i	i	i	i
O=C(N/N=C(\c1ccccc1)c1cccnc1)c1cc(O)ccc1O	i	65.3	i	i	i	i
CCN(CC(=O)Nc1ccc2c(c1)OCCO2)CC(=O)Nc1ccc(C)c(S(=O)(=O)N(C)C)c1	i	nt	i	i	i	i

Screens (PubChem)
